Test results: ChEMBL document CHEMBL4229560, “Increasing C-Terminal Hydrophobicity Improves the Cell Permeability and Antiproliferative Activity of PACE4 Inhibitors against Prostate Cancer Cell Lines” (J Med Chem, 2018)
Where a SMILES comes first, the peptide text is derived from it. [ ]: non-standard residue; d: D form. The star is where a group is joined. NH(4-amidinobenzyl) = N=C(N)c1ccc(CN*)cc1

Assays:
LNCaP [1] = experiment: Antitumor activity against human LNCAP cells xenografted in nu mouse assessed as reduction in serum prostate-specific antigen levels at 2 mg/kg/day, iv administered at 24 hr intervals; type: functional; parameters: scale not given: the % may be the effect or the level left
Homo sapiens = species: Homo sapiens; experiment: Selectivity ratio of Ki for recombinant human furin to Ki for recombinant human PACE4
In short: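 Ki values came from human recombinant enzymes expressed in S2 insect cells. Furin was assayed in 100 mM HEPES pH 7.5, 1 mM CaCl2, 1 mM β-mercaptoethanol and 1.8 g/L BSA. PACE4 was assayed in 20 mM Bis-Tris pH 6.5, 1 mM CaCl2 and 1.8 g/L BSA. Substrate was pERTKR-AMC at 100 µM, with inhibitor at 0–10 µM. Fluorescence (ex 370/em 460 nm) was read for 1 h, and Ki derived by Cheng-Prusoff.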

LNCaP [2] = experiment: Antiproliferative activity against human LNCAP cells after 72 hrs by MTT assay; type: functional, cell-based
In short: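 MTT assay run 72 h. Seeding was ~1500 cells/well for DU145 and ~2500 cells/well for LNCaP, in RPMI 1640 with 5% FBS (DU145) or 10% FBS (LNCaP). Medium was changed after 24 h, then inhibitor added at 1–300 µM or 1–150 µM. MTT was added at 1 g/L final for 4 h and formazan dissolved in 2-propanol/HCl. Readings were relative to vehicle (water, 0.1% DMSO). IC50 was from at least two independent experiments.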

[3] = Acute toxicity in iv dosed CD1 mouse measured within 5 mins post dose; type: organism-based; conditions: in vivo
In short: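 Healthy CD1 mice received a single intravenous dose, given at various dose levels, to locate the toxicity threshold as a maximum tolerated dose (MTD).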

LNCaP [4] = experiment: Antitumor activity against human LNCAP cells xenografted in nu mouse assessed as reduction in tumor volume at 2 mg/kg/day, iv administered at 24 hr intervals; type: functional; parameters: scale not given: the % may be the effect or the level left
[5] = Half life in human plasma by ion chromatogram-based analysis; type: ADME, cell-free
In short: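 Peptide at 50 µM was incubated at 37 °C in human serum from male AB plasma. At each time point, plasma was precipitated with MeOH containing Fmoc-Leu-OH internal standard, centrifuged and filtered. Samples were analysed by UPLC-MS. The peptide/standard ratio of total ion chromatogram peak area was expressed relative to 0 h.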

SMILES: CC(=O)N[C@H](CC(C)C)C(=O)N[C@@H](CC(C)C)C(=O)N[C@@H](CC(C)C)C(=O)N[C@@H](CC(C)C)C(=O)N[C@@H](CCCNC(=N)N)C(=O)N[C@H](C(=O)N[C@@H](CCCCN)C(=O)NCc1ccc(C(=N)N)cc1)C(C)C (Ac-[dL]LLLRVK-{NH(4-amidinobenzyl)})
- Activity (LNCaP [1]): 47%
- Ratio Ki (Homo sapiens): 2
- IC50 (LNCaP [2]): 45 µM
- MTD at 5 min [3]: 10 mg/kg
- Activity (LNCaP [4]): 60%
- half-life [5]: 102 min
